The term Ki denotes a measure of affinity in units of concentration, obtained from inhibition or displacement.

One test concerns the target T1, Muscarinic acetylcholine receptor M1 (Homo sapiens, UniProt P11229).
T1 sequence (P11229 whole entry): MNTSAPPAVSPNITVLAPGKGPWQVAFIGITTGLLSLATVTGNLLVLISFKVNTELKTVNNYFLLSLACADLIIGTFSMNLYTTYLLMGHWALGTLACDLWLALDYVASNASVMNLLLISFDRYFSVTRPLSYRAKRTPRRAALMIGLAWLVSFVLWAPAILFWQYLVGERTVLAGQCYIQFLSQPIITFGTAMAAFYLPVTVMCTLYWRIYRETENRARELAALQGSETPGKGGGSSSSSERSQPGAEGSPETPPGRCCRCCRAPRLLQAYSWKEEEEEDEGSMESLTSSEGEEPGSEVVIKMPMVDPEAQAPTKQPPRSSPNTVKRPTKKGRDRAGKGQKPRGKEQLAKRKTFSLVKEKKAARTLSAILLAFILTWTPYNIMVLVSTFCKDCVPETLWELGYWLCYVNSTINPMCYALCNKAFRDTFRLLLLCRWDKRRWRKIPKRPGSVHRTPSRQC
Nature of the test: Antimuscarinic potency and subset specificity was characterised by inhibition of the [3H]NMS Binding to Muscarinic acetylcholine receptor M1 subtype. The method, boiled down:
(§1)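 Membranes, by hypotonic lysis (2 mM Tris-HCl pH 7.2, 1 mM EDTA) and 50000g spins, from A9 L cells stably carrying cloned brain m1 or m3, heart (M2) or NG108-15 cells (M4). 150-300 µg protein incubated 60 min at 37 °C in PBS pH 7.2 with 0.5 nM [3H]NMS and varied compound levels. Filtration and scintillation counting. Nonspecific binding taken with 1 µM atropine. Ki from LIGAND with KD 235 (m1), 426 (M2), 164 (m3), 144 (M4) pM. Three to six experiments.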
`CCN(CC)CCOC(=O)C(C)(c1ccccc1)c1ccccc1` [APROFENE] came in with a Ki of 0.0021 µM.

A further test concerns the target T1, Muscarinic acetylcholine receptor M1. In words: Antimuscarinic potency and subset specificity was characterised by its inhibition of the [3H]NMS Binding to Muscarinic acetylcholine receptor M1 subtype. In outline: as §1
Take `CCN(CC)CCCCCOC(=O)C(C)(c1ccccc1)C1CCCCC1` (centres undefined): affinity was put at a Ki of 0.298 µM.
The same measure, in the same setting: in the case of `CN(C)CCCCOC(=O)C(C)(c1ccccc1)C1CCCCC1` (centres undefined) it was 0.0407 µM.
On the same count and under the same terms, under `CCN(CC)CCCOC(=O)C(C)(c1ccccc1)C1CCCCC1` (centres undefined) stands 0.0029 µM; under `CN(C)CCCOC(=O)C(C)(c1ccccc1)C1CCCCC1` (centres undefined), 0.0019 µM; under `CCN(CC)CCOC(=O)C(C)(c1ccccc1)C1CCCCC1` (centres undefined), 0.004 µM.
`CCN(CC)CCCCOC(=O)C(C)(c1ccccc1)C1CCCCC1` (centres undefined) gave a Ki of 0.111 µM.

The target of the next test is T2, Muscarinic acetylcholine receptor M2 (Homo sapiens, UniProt P08172).
T2 sequence (P08172 whole entry): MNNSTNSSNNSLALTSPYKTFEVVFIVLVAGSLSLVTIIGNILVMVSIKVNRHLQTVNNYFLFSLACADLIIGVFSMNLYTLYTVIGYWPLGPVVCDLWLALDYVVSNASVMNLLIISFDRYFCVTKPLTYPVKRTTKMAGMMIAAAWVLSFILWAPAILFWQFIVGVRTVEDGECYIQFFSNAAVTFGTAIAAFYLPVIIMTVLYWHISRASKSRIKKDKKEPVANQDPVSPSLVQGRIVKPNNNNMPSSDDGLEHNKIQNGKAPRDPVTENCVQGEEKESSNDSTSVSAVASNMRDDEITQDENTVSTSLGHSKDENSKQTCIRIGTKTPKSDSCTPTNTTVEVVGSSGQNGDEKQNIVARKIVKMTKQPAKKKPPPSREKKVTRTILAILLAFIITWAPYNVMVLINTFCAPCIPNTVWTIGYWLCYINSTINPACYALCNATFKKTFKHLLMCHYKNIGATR
Nature of the test: Antimuscarinic potency and subset specificity was characterised by inhibition of the [3H]NMS Binding to Muscarinic acetylcholine receptor M2 subtype. In outline:
as §1
Compound `CCN(CC)CCOC(=O)C(C)(c1ccccc1)c1ccccc1` [APROFENE] yielded an inhibitory constant (Ki) of 0.0093 µM.

The next test has as its target T2, Muscarinic acetylcholine receptor M2. Nature of the test: Antimuscarinic potency and subset specificity was characterised by its inhibition of the [3H]NMS Binding to Muscarinic acetylcholine receptor M2 subtype. The method, boiled down:
as §1
`CCN(CC)CCCCCOC(=O)C(C)(c1ccccc1)C1CCCCC1` (centres undefined) had a Ki of 0.246 µM.
On the same count and under the same terms, in the case of `CN(C)CCCCOC(=O)C(C)(c1ccccc1)C1CCCCC1` (centres undefined) it was 0.258 µM; in that of `CCN(CC)CCCOC(=O)C(C)(c1ccccc1)C1CCCCC1` (centres undefined), 0.0197 µM.
`CN(C)CCCOC(=O)C(C)(c1ccccc1)C1CCCCC1` (centres undefined): the Ki stood at 0.0269 µM.
Compound `CCN(CC)CCOC(=O)C(C)(c1ccccc1)C1CCCCC1` (centres undefined) gave an inhibitory constant (Ki) of 0.0234 µM.
Same read-out and setting: in the case of `CCN(CC)CCCCOC(=O)C(C)(c1ccccc1)C1CCCCC1` (centres undefined) it was 0.248 µM.

The target of the next test is T3, Muscarinic acetylcholine receptor M3 (Homo sapiens, UniProt P20309). In words: Antimuscarinic potency and subset specificity was characterised by its inhibition of the [3H]NMS Binding to Muscarinic acetylcholine receptor M3 subtype. The method, boiled down: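 Membranes from A9 L cells stably transfected with cloned m3 receptor (brain library), lysed in 2 mM Tris-HCl pH 7.2/1 mM EDTA, centrifuged 50000g. 150-300 µg protein incubated 60 min, 37 °C with 0.5 nM [3H]NMS plus varied compound concentrations in PBS pH 7.2; filtration, scintillation counting. Nonspecific binding: 1 µM atropine. Ki via LIGAND using KD 164 pM; mean of 3-6 experiments ± SD.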
T3 sequence (P20309 whole entry): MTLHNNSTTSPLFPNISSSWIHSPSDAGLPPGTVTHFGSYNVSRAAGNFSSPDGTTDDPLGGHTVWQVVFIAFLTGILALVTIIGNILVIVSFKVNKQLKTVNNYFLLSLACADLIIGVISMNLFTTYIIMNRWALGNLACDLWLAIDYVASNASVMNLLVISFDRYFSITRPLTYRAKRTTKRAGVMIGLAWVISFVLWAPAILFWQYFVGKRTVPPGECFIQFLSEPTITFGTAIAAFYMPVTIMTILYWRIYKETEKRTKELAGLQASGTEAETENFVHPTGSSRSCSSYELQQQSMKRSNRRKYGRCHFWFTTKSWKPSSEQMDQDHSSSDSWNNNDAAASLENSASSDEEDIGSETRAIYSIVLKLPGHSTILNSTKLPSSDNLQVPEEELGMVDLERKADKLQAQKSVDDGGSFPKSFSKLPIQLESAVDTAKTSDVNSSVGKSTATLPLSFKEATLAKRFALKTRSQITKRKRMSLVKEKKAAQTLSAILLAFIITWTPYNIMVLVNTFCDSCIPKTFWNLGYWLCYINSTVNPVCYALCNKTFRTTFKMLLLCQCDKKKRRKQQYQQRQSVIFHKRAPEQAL
`CCN(CC)CCCCCOC(=O)C(C)(c1ccccc1)C1CCCCC1` (centres undefined) returned a Ki of 0.178 µM.
Still for that read-out and setting: in the case of `CN(C)CCCCOC(=O)C(C)(c1ccccc1)C1CCCCC1` (centres undefined) it was 0.0312 µM; in that of `CCN(CC)CCCOC(=O)C(C)(c1ccccc1)C1CCCCC1` (centres undefined), 0.004 µM.
`CN(C)CCCOC(=O)C(C)(c1ccccc1)C1CCCCC1` (centres undefined) showed an inhibition constant (Ki) of 0.0017 µM.
The same measure, in the same setting: under `CCN(CC)CCCCOC(=O)C(C)(c1ccccc1)C1CCCCC1` (centres undefined) stands 0.16 µM.

A further test addresses T3, Muscarinic acetylcholine receptor M3. In words: Antimuscarinic potency and subset specificity was characterised by its inhibition of the [3H]NMS Muscarinic acetylcholine receptor M3 subtype. The method, boiled down: as §1
The compound `CCN(CC)CCOC(=O)C(C)(c1ccccc1)C1CCCCC1` (centres undefined) displayed an inhibition constant (Ki) of 0.0099 µM.

The target in another test is T4, Muscarinic acetylcholine receptor M4 (Homo sapiens, UniProt P08173).
T4 sequence (P08173 whole entry): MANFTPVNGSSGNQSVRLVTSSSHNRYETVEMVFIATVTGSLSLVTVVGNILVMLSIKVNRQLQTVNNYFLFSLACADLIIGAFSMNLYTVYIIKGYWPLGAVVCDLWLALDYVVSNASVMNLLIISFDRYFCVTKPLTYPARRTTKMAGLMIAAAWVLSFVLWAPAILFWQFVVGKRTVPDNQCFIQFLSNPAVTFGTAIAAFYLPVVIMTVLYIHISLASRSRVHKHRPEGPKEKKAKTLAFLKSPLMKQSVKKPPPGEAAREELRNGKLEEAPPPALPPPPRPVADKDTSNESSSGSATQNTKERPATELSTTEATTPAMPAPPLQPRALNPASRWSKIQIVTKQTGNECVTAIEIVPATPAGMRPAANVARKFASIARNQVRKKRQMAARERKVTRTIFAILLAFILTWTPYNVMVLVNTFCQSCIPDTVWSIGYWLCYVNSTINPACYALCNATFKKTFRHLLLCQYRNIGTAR
Nature of the test: Antimuscarinic potency and subset specificity was characterised by its inhibition of the [3H]NMS Binding to Muscarinic acetylcholine receptor M4 subtype. In outline:
as §1
On to `CCN(CC)CCCCCOC(=O)C(C)(c1ccccc1)C1CCCCC1` (centres undefined), for which affinity was put at a Ki of 0.173 µM.
Still for that read-out and setting: in the case of `CN(C)CCCCOC(=O)C(C)(c1ccccc1)C1CCCCC1` (centres undefined) it was 0.0656 µM; in that of `CCN(CC)CCCOC(=O)C(C)(c1ccccc1)C1CCCCC1` (centres undefined), 0.0046 µM; in that of `CN(C)CCCOC(=O)C(C)(c1ccccc1)C1CCCCC1` (centres undefined), 0.0015 µM.
As for `CCN(CC)CCOC(=O)C(C)(c1ccccc1)C1CCCCC1` (centres undefined), affinity was put at a Ki of 0.0185 µM.
Still for that read-out and setting: under `CCN(CC)CCCCOC(=O)C(C)(c1ccccc1)C1CCCCC1` (centres undefined) stands 0.209 µM; under `CCN(CC)CCOC(=O)C(C)(c1ccccc1)c1ccccc1` [APROFENE], 0.0074 µM.

System in a further test: not listed separately
Nature of the test: Selectivity ratio relative to atropine is [(atropine IC50 value for pancreas)/(compound IC50 value for pancreas)] / [(atropine KB value for ileum) /(compound KB value for ileum)]. Format: tissue-based. The method, boiled down: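 Rat pancreatic acini from male Sprague-Dawley rats, collagenase digested, exposed to 10^-5 M carbachol with varied compound levels. […] Ileum KB comes from Schild plots on male guinea pig distal ileum at 37 °C, ACh-induced isometric contraction, compound added 30 s before ACh. Ratio as printed, referenced to atropine.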
For `CCN(CC)CCCCCOC(=O)C(C)(c1ccccc1)C1CCCCC1` (centres undefined), the Selectivity worked out at 11.5.
Turning to `CCN(CC)CCCOC(=O)C(C)(c1ccccc1)C1CCCCC1` (centres undefined), the Selectivity is 19.1.
Consider `CN(C)CCCOC(=O)C(C)(c1ccccc1)C1CCCCC1` (centres undefined), for which the Selectivity came out at 30.8.
On the same count and under the same terms, under `CCN(CC)CCOC(=O)C(C)(c1ccccc1)C1CCCCC1` (centres undefined) stands 16.7.

A further test deals with Muscarinic acetylcholine receptor M1 and M3 (Homo sapiens) (UniProt P20309+P11229). In words: Selectivity index is defined as the ratio of Ki value for m1 receptor / Ki value for m3 receptor. Format: protein assay.
Chain of Muscarinic acetylcholine receptor M1 and M3 (Homo sapiens) (P20309 whole entry, looked up, one chain of several): as the sequence (P20309 whole entry) above
Regarding `CCN(CC)CCCCCOC(=O)C(C)(c1ccccc1)C1CCCCC1` (centres undefined), the Selectivity ratio was 0.6.
The same measure, in the same setting: under `CCN(CC)CCCOC(=O)C(C)(c1ccccc1)C1CCCCC1` (centres undefined) stands 1.4; under `CN(C)CCCOC(=O)C(C)(c1ccccc1)C1CCCCC1` (centres undefined), 0.9; under `CCN(CC)CCOC(=O)C(C)(c1ccccc1)C1CCCCC1` (centres undefined), 2.5.

System in another test: not listed separately
In words: Selectivity index is defined as the ratio of Ki value for m3 receptor / Ki value for M4 receptor.
Turning to `CCN(CC)CCCCCOC(=O)C(C)(c1ccccc1)C1CCCCC1` (centres undefined), the Selectivity ratio amounted to 1.
Same read-out and setting: under `CCN(CC)CCCOC(=O)C(C)(c1ccccc1)C1CCCCC1` (centres undefined) stands 1.2; under `CN(C)CCCOC(=O)C(C)(c1ccccc1)C1CCCCC1` (centres undefined), 0.9; under `CCN(CC)CCOC(=O)C(C)(c1ccccc1)C1CCCCC1` (centres undefined), 1.9.

Values taken from ChEMBL document CHEMBL1125426, “Muscarinic receptor subtype specificity of (N,N-dialkylamino)alkyl 2-cyclohexyl-2-phenylpropionates: cylexphenes (cyclohexyl-substituted aprophen analogues)” (J Med Chem, 1992).
